# The list is not random: actives were taken first. Their share in the collection is about 2.2%.
# DNMT1 inh = blocks human DNA methyltransferase DNMT1; P26358; DNMT1 molecular beacon, Hinp1I cleavage, fluorescence; inhibition (reported as % activation of signal), % at 10 µM; actives 0.83% (n = 360,000); AID 588458; in the data active = inhibition above about 50%
# Target sequence (P26358 504-1616 limits assumed): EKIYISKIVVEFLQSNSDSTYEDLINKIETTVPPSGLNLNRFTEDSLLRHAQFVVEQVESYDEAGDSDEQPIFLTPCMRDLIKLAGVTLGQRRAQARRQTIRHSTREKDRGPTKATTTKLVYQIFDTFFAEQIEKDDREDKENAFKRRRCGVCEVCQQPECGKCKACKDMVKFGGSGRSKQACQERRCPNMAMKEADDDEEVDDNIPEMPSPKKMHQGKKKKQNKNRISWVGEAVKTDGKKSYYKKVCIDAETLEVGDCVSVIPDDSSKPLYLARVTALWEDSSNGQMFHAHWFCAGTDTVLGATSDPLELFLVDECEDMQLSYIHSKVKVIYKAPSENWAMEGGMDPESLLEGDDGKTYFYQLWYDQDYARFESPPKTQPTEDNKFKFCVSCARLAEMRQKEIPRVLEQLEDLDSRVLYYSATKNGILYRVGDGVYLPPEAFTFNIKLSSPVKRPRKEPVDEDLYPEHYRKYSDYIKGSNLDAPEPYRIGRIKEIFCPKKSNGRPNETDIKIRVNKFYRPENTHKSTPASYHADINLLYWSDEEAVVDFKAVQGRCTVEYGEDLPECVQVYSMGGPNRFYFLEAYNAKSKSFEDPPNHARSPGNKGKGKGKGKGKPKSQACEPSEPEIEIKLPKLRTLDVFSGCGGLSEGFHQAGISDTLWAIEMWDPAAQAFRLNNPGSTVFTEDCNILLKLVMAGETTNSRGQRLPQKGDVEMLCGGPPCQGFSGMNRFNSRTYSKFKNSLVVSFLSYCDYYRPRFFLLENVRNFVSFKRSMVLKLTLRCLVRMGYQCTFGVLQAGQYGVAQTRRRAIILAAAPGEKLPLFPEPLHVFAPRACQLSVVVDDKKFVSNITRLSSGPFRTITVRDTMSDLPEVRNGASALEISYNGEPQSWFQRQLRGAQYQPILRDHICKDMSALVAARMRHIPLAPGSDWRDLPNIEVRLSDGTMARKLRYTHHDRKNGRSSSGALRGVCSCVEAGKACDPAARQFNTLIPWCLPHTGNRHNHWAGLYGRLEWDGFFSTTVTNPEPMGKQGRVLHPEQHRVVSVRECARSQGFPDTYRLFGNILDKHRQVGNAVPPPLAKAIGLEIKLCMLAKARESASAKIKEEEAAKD
# STEP inh = blocks human striatal-enriched tyrosine phosphatase; actives 0.25% (n = 360,000); recombinant STEP, OMFP fluorogenic substrate, fluorescence; P54829; inhibition, % at 20 µM;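 active = inhibition at 20 µM, scaled per plate between control wells, above about 37%, limit read from the data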
#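 System: STEP phosphatase, cell-free reaction; Buffer or medium: Bis-Tris pH 6.0 buffer with DTT, detergent; Incubation: 20 min at room temperature, dark; Measured by: fluorescence, 480/540 nm.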
# GRK2 aptamer HTS = inhibitors of human GRK2 displacing RNA aptamer. bead flow cytometry, FAM-aptamer displacement from GRK2. actives 0.59% (n = 330,000). AID 488847. P25098. inhibition of aptamer binding, % at 10 µM;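 active = inhibition of aptamer binding above 40%, roughly 3 SD of noise, on plates passing a quality check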;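 note: median bead fluorescence of bound FAM aptamer so fluorescent compounds give negative values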
# LMPTP inh = LMPTP (human) inhibition; P24666; recombinant LMPTP-A, OMFP fluorogenic substrate, fluorescence intensity; inhibition, % at 20 µM; AID 651560; actives 0.22% (n = 360,000);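 active = compounds that cut the enzyme signal by at least half of the control window in the single-dose screen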
#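 Test system: LMPTP-A, protein tyrosine phosphatase of low molecular weight; Input: 0.625 nM enzyme; Incubation: 50 min dark incubation at room temperature; Signal: endpoint fluorescence intensity from OMFP dephosphorylation; Read-out basis: % inhibition versus control wells.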
# Scp1 inh = Scp-1 (human) phosphatase inhibition | Q9GZU7 | Recombinant Scp1, phosphopeptide, malachite green phosphate absorbance | inhibition, % at 20 µM | actives 0.88% (n = 340,000);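 active = inhibition above about 50% at 20 µM, limit read from the data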
#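 Test system: SCP-1 phosphatase catalytic domain, residues 76-261; measured by: colorimetric phosphate reagent with accelerator and stabiliser, absorbance at 630 nm; timing: enzyme reaction 45 min at room temperature, colour 5 min, stabilisation 30 min; also added: Phosphorylated 17-residue peptide substrate; compound dosing: one concentration, 20 µM, with 1.0% DMSO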
# SUMO1 PPI mod = modulators of human SUMO1-mediated protein-protein interactions; P63165; SUMO1 binding to a labelled peptide, TR-FRET, 1 h; inhibition, % at 20 µM; actives 0.33% (n = 360,000); AID 602429; in the data active = inhibition above about 37%
# Scp1 confirm = confirmation of human Scp-1 phosphatase inhibitors | shares compounds with Scp1 inh | recombinant SCP-1 catalytic domain, phosphate release, malachite green absorbance | inhibition, % at 20 µM | actives 61% (n = 2,500) | AID 540281
# Scp-1 MG ctr = colorimetric interference in Scp-1 counter-screen; AID 540313; 2,500 tested, under 10 active; Colorimetric interference counterscreen, malachite green absorbance 630 nm; apparent inhibition (interference), % at 20 µM; shares compounds with Scp1 inh;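 note: compounds added after enzyme reaction finished so only phosphate colour detection is probed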
# Scp-1 Tm shift = binds human Scp-1, shifting its melting temperature; shares compounds with Scp1 inh; Recombinant SCP1, Sypro Orange thermal shift Tm; thermal shift relative to vanadate control, % at 40 µM; actives 25% (n = 1,500);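 active = substances whose mean melting-temperature shift, as a percentage of the reference inhibitor's shift, reaches about 5.3%, limit read from the data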
# Hits are given with their value; 0 = inactive; - = no result shown.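 Rule for the calls, unless noted: active = inhibition of at least 30% at 20 µM; inactive = the rest.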
SMILES,DNMT1 inh,STEP inh,GRK2 aptamer HTS,LMPTP inh,Scp1 inh,SUMO1 PPI mod,Scp1 confirm,Scp-1 MG ctr,Scp-1 Tm shift
COc1cccc(C(=O)NC2C(=O)N3C(C(=O)O)=C(COC(C)=O)CSC23)c1 (stereo not drawn),0,0,0,0,0,0,-,-,-
O=C(CCN1C(=O)/C(=C/c2ccc3c(c2)OCO3)SC1=S)NNC(=O)c1cccnc1,0,0,0,0,62,0,46,0,0
C#Cc1ccc([C@H]2C=C(C(=O)O)O[C@@H](OCc3ccc(CO)cc3)C2)cc1,0,0,0,0,50,0,48,0,0
COc1ccccc1-c1nc2s/c(=C\c3cccs3)c(=O)n2n1,0,0,0,0,0,0,-,-,-
CC(C)NC(=O)Nc1ccc2c(c1)C(=O)N([C@H](C)CO)C[C@H](C)[C@@H](CN(C)C(=O)Nc1ccc3c(c1)OCO3)O2,0,0,0,0,62.1,0,0,0,-
O=C1CCN(Cc2ccccc2)S(=O)(=O)c2ccc(F)cc21,0,0,0,0,51.5,0,0,0,-
CC1(c2nnnn2-c2ccc3c(c2)OCCO3)CCC(=O)N1CCCn1ccnc1 (stereo not drawn),-,-,-,0,-,0,-,-,-
O=C1CCCC(O)=C1N=Nc1ccc2c(c1)OCO2,0,0,0,0,0,0,-,-,-
Cc1cc(Cl)ccc1NC(=O)CCC(=O)N/N=C/c1cc([N+](=O)[O-])ccc1O,0,0,0,0,54.6,0,66.0,0,0
COc1ccccc1NS(=O)(=O)c1cccc(C(=O)N/N=C/c2ccc3c(c2)OCCO3)c1,0,0,0,0,0,0,-,-,-
CCOC(=O)CSc1[nH]c(=O)cc(C)c1C#N,0,0,0,0,50,0,0,0,-
Cn1cc(/C=N/NC(=O)c2cc3cc(Br)ccc3o2)c2ccccc21,0,0,0,0,61.9,0,0,0,-
NC(=O)c1ccsc1NC(=O)COC(=O)COc1ccccc1F,0,0,0,0,0,0,-,-,-
C[n+]1cnn2c1SCC1(COC1)C2,0,0,0,0,104,0,0,0,-
C[C@H]1CN([C@@H](C)CO)C(=O)c2cc(C#CC3(O)CCCC3)cnc2O[C@H]1CN(C)C(=O)C1CC1,0,0,-,0,-,0,-,-,-
O=C(COC(=O)c1cc(Cl)nc(Cl)c1)Nc1ccc(Cl)c(S(=O)(=O)N2CCOCC2)c1,0,0,0,0,0,0,-,-,-
Cc1cc(C)n(-c2nc(N(c3ccccc3)c3ccccc3)nc(-n3nc(C)cc3C)n2)n1,0,0,0,0,0,0,-,-,-
COC(=O)C[C@@H]1C=C[C@H](NC(=O)c2ccccc2)[C@@H](CO)O1,-,-,-,0,-,0,-,-,-
COc1cc(OC)c(NS(=O)(=O)c2cc(C(=O)NCCCN3CCOCC3)ccc2C)cc1Cl,0,0,-,0,-,0,-,-,-
COCC(C)n1c(C)cc(C(=O)COC(=O)c2c(NC(C)=O)sc(C)c2C)c1C (stereo not drawn),0,0,0,0,80,0,42,0,0
COc1ccc(Cc2c(-c3ccc(C)cc3)nc3ccc(Cl)cn23)c(C)c1,0,0,-,0,-,0,-,-,-
COC(=O)CSc1nc(SCc2ccccc2Cl)nc2c1CCCC2,0,0,0,0,53,0,0,0,-
COc1ccc(NC(=O)c2c[nH]n3c(=O)cc(C4CCN(C(=O)OC(C)(C)C)CC4)nc23)cc1Cl,0,0,0,0,0,0,-,-,-
O=C(Nc1ccc2c(c1)OCCO2)c1[nH]c(C(F)(F)F)nc1-c1ccccc1,0,0,-,0,-,0,-,-,-
CCOC(=O)c1cc(OCC)c2c(ccc3cc(OC)ccc32)n1,0,0,-,0,-,0,-,-,-
SMILES,DNMT1 inh,STEP inh,GRK2 aptamer HTS,LMPTP inh,Scp1 inh,SUMO1 PPI mod,Scp1 confirm,Scp-1 MG ctr,Scp-1 Tm shift
Cc1noc(C)c1NC(=O)N(C)C[C@H]1Oc2c(cccc2N(C)C)C(=O)N([C@H](C)CO)C[C@@H]1C,0,0,-,0,74,0,0,0,-
COC(=O)Cn1c(=O)c2c(n(Cc3ccccc3)c1=O)N/C(=C/c1ccc(Br)cc1)C2=O,0,0,0,0,107,0,57,0,12
COc1ccc(CC(=O)Nc2ncc([N+](=O)[O-])s2)cc1OC,0,0,0,0,71,0,66,0,12
CCN(CC)C(=O)COc1c(-c2ccco2)oc2ccccc2c1=O,0,0,0,0,0,0,-,-,-
O=C(CSc1ncccc1-c1nc2ccccc2[nH]1)NCc1ccco1,0,0,0,0,56,0,66,0,6.5
Cc1c(CCC(=O)O)c(=O)oc2c(C)c3occ(-c4ccc(Br)cc4)c3cc12,0,0,0,90,67,52,66,0,0
COc1ccc(CCN(Cc2ccccn2)C(=S)Nc2cccc(C)c2)cc1OC,0,0,0,0,0,0,-,-,-
N[C@@H](C(=O)N[C@@H]1C(=O)N2C(C(=O)O)=C(Cl)CS[C@H]12)c1ccccc1,0,0,0,0,57,0,60,0,7.4
C[n+]1ccccc1/C=C/c1cc(Br)ccc1O,0,0,0,0,0,0,-,-,-
NC1=NC(=O)C(CC(=O)NCc2ccccc2)S1 (stereo not drawn),0,0,0,0,0,0,0,0,-
Cc1[nH]c2ccccc2c1/C=N/NC(=O)CNC(=O)c1ccc2c(c1)OCCO2,0,0,0,0,66,0,0,0,-
COc1ccc(Cl)cc1Cn1c(C)c(C(=O)NCc2ccc3c(c2)OCCO3)sc1=O,0,0,-,0,-,0,-,-,-
Oc1ccc(C[C@H]2CNC(=S)N2CC2CCCN2C[C@H](Cc2ccc(O)cc2)N2C[C@H](Cc3ccccc3)N(CC3CCCCC3)C2=S)cc1 (stereo partly drawn),0,0,-,0,50,0,0,0,-
CC(=O)N1CCc2cc(S(=O)(=O)CCC(=O)N3CCN(c4ccccc4F)CC3)ccc21,0,0,0,0,0,0,-,-,-
c1ccc(-c2nc(-n3nc4ccccc4n3)nc3ccccc23)cc1,0,0,0,0,0,0,-,-,-
COc1ccc(NC(=O)CS(=O)CC(=O)Nc2ccc(NC(C)=O)cc2)cc1 (stereo not drawn),0,41,0,0,79,0,68,0,0
O=C(COC(=O)CCOc1ccccc1)NCc1ccco1,0,0,0,0,101.9,0,57.9,0,0
C[C@H]1CN([C@@H](C)CO)C(=O)CCCn2cc(nn2)CO[C@@H]1CN(C)C(=O)Nc1ccccc1F,0,0,-,0,-,0,-,-,-
COc1ccc(N2CCN(C(=O)CN(C)S(=O)(=O)c3cnc[nH]3)CC2)cc1,0,0,0,0,53.6,0,0,0,-
